From ChEMBL document CHEMBL1132167, “Flavonoid-related modulators of multidrug resistance: synthesis, pharmacological activity, and structure-activity relationships” (J Med Chem, 1999)
pIC50: −log10 of the molar value.

How the values were obtained:
[1] = molecular target: T1, ATP-dependent translocase ABCB1 (Homo sapiens, UniProt P08183); assay: Pgp transport inhibitory activity at 1 uM was measured by JC-1 accumulation assay method using JC-1 as substrate; type: functional
Procedure, shortened: (§1)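 JC-1 stock (1 mg/mL in DMSO) diluted to 5 μg/mL in PBS with 1 g/L glucose, then filtered to remove aggregates (monomer 0.2 μM final). Washed K562/DOX cells at 5×10^5/mL were incubated with JC-1 and compound concurrently at 37 °C, DMSO ≤0.5%. Fluorescence (485/590 nm) was followed to plateau, about 2 h. Accumulation is expressed as % of the 5 μM S9788 plate control after subtracting JC-1 alone. Mean of ≥2 experiments.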

[2] = molecular target: T1, ATP-dependent translocase ABCB1; assay: Pgp transport inhibitory activity at 10 uM was measured by JC-1 accumulation assay method using JC-1 as substrate; type: functional; procedure, shortened: as §1
K562 [3] = assay: Ability to potentiate DOX cytotoxicity on K562/DOX MDR cells. Cell survival was assayed by MTT conversion; type: functional, cell-based; conditions: Homo sapiens
Procedure, shortened: (§2)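 K562/DOX human erythroleukemia cells (doxorubicin-selected, Pgp-overexpressing; RPMI-1640 + 10% FCS) exposed 72 h to seven graded doxorubicin concentrations (six wells each) plus tested compound at 1 or 5 μM, DMSO ≤0.1% final. MTT formazan dissolved in DMSO, A570 read. Survival relative to untreated wells; DOX IC50 by linear interpolation; MF = IC50(DOX alone)/IC50(DOX + compound). Mean of ≥2 independent experiments.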

[4] = (§3) modulation factor: IC50 (uM); type: functional
[5] = molecular target: T1, ATP-dependent translocase ABCB1; assay: Pgp transport inhibitory activity at 5 uM was measured by JC-1 accumulation assay method using JC-1 as substrate; type: functional; procedure, shortened: as §1
K562 [6] = assay: Modulation factor: IC50(DOX alone)/IC50(DOX+modulator); type: functional, Homo sapiens; procedure, shortened: as §2
[7] = Modulation factor: IC50(DOX alone)/IC50(DOX+modulator).; type: functional; procedure, shortened: as §2
[8] = as §3; type: functional; remark: listed apart in the source

T1 sequence (P08183 whole entry): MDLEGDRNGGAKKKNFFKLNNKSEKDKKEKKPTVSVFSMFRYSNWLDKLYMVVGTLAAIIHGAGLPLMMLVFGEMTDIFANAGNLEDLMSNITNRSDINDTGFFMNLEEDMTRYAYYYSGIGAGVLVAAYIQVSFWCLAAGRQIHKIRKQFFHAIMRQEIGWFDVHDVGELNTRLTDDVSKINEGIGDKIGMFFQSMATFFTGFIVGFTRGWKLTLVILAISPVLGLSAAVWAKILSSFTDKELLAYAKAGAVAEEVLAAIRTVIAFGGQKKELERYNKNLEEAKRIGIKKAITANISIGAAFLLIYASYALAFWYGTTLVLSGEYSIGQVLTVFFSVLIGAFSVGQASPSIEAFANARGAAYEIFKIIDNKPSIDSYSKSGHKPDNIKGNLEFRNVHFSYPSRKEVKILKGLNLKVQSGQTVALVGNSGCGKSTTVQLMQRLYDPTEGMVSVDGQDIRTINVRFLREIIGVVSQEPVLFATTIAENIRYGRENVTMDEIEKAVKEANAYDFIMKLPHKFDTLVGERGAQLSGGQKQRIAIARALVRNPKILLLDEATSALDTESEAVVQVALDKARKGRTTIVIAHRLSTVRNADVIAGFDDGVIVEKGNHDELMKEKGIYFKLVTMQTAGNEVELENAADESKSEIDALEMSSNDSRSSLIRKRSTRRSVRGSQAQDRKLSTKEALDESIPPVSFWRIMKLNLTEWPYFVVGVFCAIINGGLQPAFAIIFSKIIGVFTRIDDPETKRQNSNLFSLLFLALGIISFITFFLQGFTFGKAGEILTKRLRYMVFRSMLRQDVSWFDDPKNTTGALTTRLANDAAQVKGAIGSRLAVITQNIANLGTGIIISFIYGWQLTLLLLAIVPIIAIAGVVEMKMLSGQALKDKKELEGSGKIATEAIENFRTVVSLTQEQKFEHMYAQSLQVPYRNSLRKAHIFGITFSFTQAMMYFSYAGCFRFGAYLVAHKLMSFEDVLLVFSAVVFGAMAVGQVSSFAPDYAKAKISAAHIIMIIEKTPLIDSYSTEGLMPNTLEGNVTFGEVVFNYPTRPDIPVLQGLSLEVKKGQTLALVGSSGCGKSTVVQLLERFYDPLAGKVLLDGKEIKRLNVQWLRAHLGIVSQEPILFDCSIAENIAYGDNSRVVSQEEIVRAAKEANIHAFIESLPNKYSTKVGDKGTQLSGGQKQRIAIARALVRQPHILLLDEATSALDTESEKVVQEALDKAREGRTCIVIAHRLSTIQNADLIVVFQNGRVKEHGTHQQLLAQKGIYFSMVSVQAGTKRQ

Structure (SMILES)	Relative JC-1 accumulation [1]	Relative JC-1 accumulation [2]	pIC50 (K562 [3])	Modulation factor [4]	Relative JC-1 accumulation [5]	Modulation factor (K562 [6])	Modulation factor [7]	Modulation factor [8]
COc1ccc(CCC(=O)c2c(O)cc(OCC(=O)N3CCN(Cc4ccc(OC)c(OC)c4OC)CC3)cc2O)cc1O	2	5	< 4.70	3				
COc1ccc(C2CC(=O)c3c(O)cc(OCC(=O)N4CCN(Cc5cc(OC)c(OC)c(OC)c5)CC4)cc3O2)cc1O (configuration not stated)	0	8	< 4.70		3	2	21	
COc1ccc(-c2cc(=O)c3c(OCC(=O)N4CCN(Cc5ccc(OC)c(OC)c5OC)CC4)cc(O)cc3o2)cc1O	0	0	< 4.70		0		1	
COc1ccc(/C=C/C(=O)c2c(O)cc(OCC(=O)N3CCN(Cc4ccc(OC)c(OC)c4OC)CC3)cc2O)cc1O	3	21	< 4.70	45	17			9
COc1ccc(C2CC(=O)c3c(O)cc(OCC(=O)N4CC[N+](C)(Cc5ccc(OC)c(OC)c5OC)CC4)cc3O2)cc1O.[I-] (configuration not stated)	0	0	< 4.70		0		1	
COc1ccc(-c2cc(=O)c3c(O)cc(O[C@@H]4O[C@H](CO)[C@H](O)[C@@H](O)[C@H]4O)cc3o2)cc1OCC(=O)N1CCN(Cc2ccc(OC)c(OC)c2OC)CC1	0	0	< 4.70	1	0			
CCOC(=O)COc1cc(-c2cc(=O)c3c(O)cc(OCC(=O)N4CCN(Cc5cc(OC)c(OC)c(OC)c5)CC4)cc3o2)ccc1OC	2	24	< 4.70		26	3	31	
COc1ccc(CCN(C)CCCC(C#N)(c2ccc(OC)c(OC)c2)C(C)C)cc1OC (configuration not stated) [VERAPAMIL]			4.43	31				7
CCOC(=O)COc1cc(-c2cc(=O)c3c(O)cc(OCC(=O)N4CCN(Cc5ccc(OC)c(OC)c5)CC4)cc3o2)ccc1OC	3	27	< 4.70		28	4	23	
CCOC(=O)COc1cc(-c2cc(=O)c3c(O)cc(OCC(=O)N4CCN(Cc5ccc(Cl)cc5)CC4)cc3o2)ccc1OC	6	23	4.85		14	4	22	
COc1ccc(C2CC(=O)c3c(O)cc(OCC(=O)N4CCN(Cc5ccc(OC)c(OC)c5OC)CC4)cc3O2)cc1OC(C)=O (configuration not stated)	33	91	< 4.70	31	82			8
CCOC(=O)COc1cc(O)c2c(=O)cc(-c3ccc(OC)c(OCC(=O)N4CCN(Cc5ccccc5Cl)CC4)c3)oc2c1	7	24	< 4.70		13	2	7	
CCOC(=O)COc1cc(O)c2c(=O)cc(-c3ccc(OC)c(OCC(=O)N4CCN(Cc5ccc(OC)c(OC)c5)CC4)c3)oc2c1	4	31	5.05		26	2	25	
COc1ccc(-c2cc(=O)c3c(O)cc(OCC(=O)N4CCN(Cc5ccc(OC)c(OC)c5OC)CC4)cc3o2)cc1OCC(=O)N1CCN(Cc2ccc(OC)c(OC)c2OC)CC1	22	53	5.70		60	1		
COc1ccc(C2CC(=O)c3c(OC(C)=O)cc(OCC(=O)N4CCN(Cc5ccc(OC)c(OC)c5OC)CC4)cc3O2)cc1OC(C)=O (configuration not stated)	2	75	< 4.70	31	55			10
CCOC(=O)COc1cc(-c2cc(=O)c3c(O)cc(OCC(=O)N4CCN(Cc5ccc(OC)c(OC)c5OC)CC4)cc3o2)ccc1OC	14	73	< 4.70		69	9	22	
COc1ccc(-c2cc(=O)c3c(O)cc(O[C@@H]4O[C@H](CO[C@@H]5O[C@@H](C)[C@H](O)[C@@H](O)[C@H]5O)[C@@H](O)[C@H](O)[C@H]4O)cc3o2)cc1OCC(=O)N1CCN(Cc2ccc(OC)c(OC)c2OC)CC1	0	0	< 4.70	1	0			
COc1ccc(-c2cc(=O)c3c(OCC(=O)N4CCN(Cc5ccc(OC)c(OC)c5OC)CC4)cc(OCc4ccccc4)cc3o2)cc1OCc1ccccc1	28	56	5.10	45	50			14
COc1ccc(C2CC(=O)c3c(O)cc(OCC(=O)N4CCN(Cc5cccc(OC)c5OC)CC4)cc3O2)cc1O (configuration not stated)	0	6	< 4.70		2	4	28	
COc1ccc(C2CC(=O)c3c(O)cc(OCC(=O)N4CCN(Cc5ccc(OC)c(OC)c5)CC4)cc3O2)cc1O (configuration not stated)	0	31	< 4.70		9	4	31	
COc1ccc(C2CC(=O)c3c(O)cc(OCC(=O)N4CCN(Cc5ccc(OC)c(OC)c5OC)CC4)cc3O2)cc1O (configuration not stated)	4	69	4.80		50	11	42	
CCOC(=O)COc1cc(O)c2c(=O)cc(-c3ccc(OC)c(OCC(=O)N4CCN(Cc5ccc(OC)c(OC)c5OC)CC4)c3)oc2c1	7	59	< 4.70		56	3	17	
CCOC(=O)COc1cc(O)c2c(=O)cc(-c3ccc(OC)c(OCC(=O)N4CCN(Cc5cc(OC)c(OC)c(OC)c5)CC4)c3)oc2c1	5	55	4.96		56	5	25	
CCOC(=O)COc1cc(-c2cc(=O)c3c(O)cc(OCC(=O)N4CCN(Cc5cccc(OC)c5OC)CC4)cc3o2)ccc1OC	2	28	< 4.70		22	5	24	
CCOC(=O)COc1cc(OCC(=O)N2CCN(Cc3ccc(OC)c(OC)c3OC)CC2)c2c(=O)cc(-c3ccc(OC)c(OCC(=O)OCC)c3)oc2c1	1	59	< 4.70		10		1	
COc1ccc(-c2cc(=O)c3c(O)cc(OCC(=O)N4CCN(Cc5ccc(OC)c(OC)c5OC)CC4)cc3o2)cc1O	4	30	5.22		50	11	78	
CCOC(=O)COc1cc(-c2cc(=O)c3c(O)cc(OCC(=O)N4CCN(Cc5ccccc5)CC4)cc3o2)ccc1OC	10	38	< 4.70		35	4	21	
COc1ccc(C2CC(=O)c3c(OC(=O)C(C)(C)C)cc(OCC(=O)N4CCN(Cc5ccc(OC)c(OC)c5OC)CC4)cc3O2)cc1OC(=O)C(C)(C)C (configuration not stated)	72	75	< 4.70	45	82			18
COc1ccc(-c2cc(=O)c3c(O)cc(O)cc3o2)cc1OCC(=O)N1CCN(Cc2ccc(OC)c(OC)c2OC)CC1	0	0	< 4.70	1	0			
